Our source for the inhibition and IC50 values is ChEMBL document CHEMBL1148020, “Synthesis and glycogen phosphorylase inhibitor activity of 2,3-dihydrobenzo[1,4]dioxin derivatives” (Bioorg Med Chem, 2007).

Assay [1] is filed under the species Homo sapiens. Put plainly: Inhibition of glycogen phosphorylase A at 625 uM.
Assay [2] has as its target T1, Glycogen phosphorylase, liver form (Homo sapiens) (UniProt P06737).
T1 sequence (whole entry): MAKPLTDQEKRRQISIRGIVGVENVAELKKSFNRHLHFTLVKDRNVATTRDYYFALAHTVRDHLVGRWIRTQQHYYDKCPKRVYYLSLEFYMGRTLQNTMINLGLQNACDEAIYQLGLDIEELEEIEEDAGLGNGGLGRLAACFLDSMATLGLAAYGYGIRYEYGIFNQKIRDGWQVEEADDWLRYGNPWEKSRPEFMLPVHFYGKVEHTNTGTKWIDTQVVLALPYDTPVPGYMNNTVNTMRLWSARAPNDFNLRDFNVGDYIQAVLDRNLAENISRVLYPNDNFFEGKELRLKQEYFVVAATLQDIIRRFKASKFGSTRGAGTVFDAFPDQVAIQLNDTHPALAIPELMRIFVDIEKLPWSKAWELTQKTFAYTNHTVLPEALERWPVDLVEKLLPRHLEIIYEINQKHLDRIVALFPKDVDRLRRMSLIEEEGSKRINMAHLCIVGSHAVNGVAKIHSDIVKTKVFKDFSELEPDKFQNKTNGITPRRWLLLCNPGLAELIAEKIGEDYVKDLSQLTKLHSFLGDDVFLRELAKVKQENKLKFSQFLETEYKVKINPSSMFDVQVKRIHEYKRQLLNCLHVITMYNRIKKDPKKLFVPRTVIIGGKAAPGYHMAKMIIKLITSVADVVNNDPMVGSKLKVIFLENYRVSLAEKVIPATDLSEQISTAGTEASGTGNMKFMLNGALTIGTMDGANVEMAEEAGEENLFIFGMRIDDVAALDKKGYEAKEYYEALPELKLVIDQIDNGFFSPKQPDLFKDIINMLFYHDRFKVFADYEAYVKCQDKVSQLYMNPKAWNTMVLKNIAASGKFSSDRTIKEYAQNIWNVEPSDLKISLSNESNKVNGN
Put plainly: Inhibition of liver glycogen phosphorylase B at 625 uM.

The species entered for assay [3] is Homo sapiens. Put plainly: Inhibition of glycogen phosphorylase at 625 uM.
A short description of assay [4]: Inhibition of glycogen phosphorylase. The arrangement: species or system Homo sapiens. An outline of the steps: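 Activity measured in the glycogen-synthesis direction at 30 °C with 1% glycogen, with or without glucose-1-phosphate substrate. Buffer was 50 mM triethanolamine/HCl pH 6.8 with 100 mM KCl, 1 mM dithiothreitol and 1 mM EDTA. Muscle or liver phosphorylase a was run without AMP. Phosphorylase b was run with AMP: 1 mM for muscle, 2 mM for liver. Kinetic analysis followed the authors' earlier protocol.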

As a reminder, the inhibition is the drop in the measured response relative to a control, in per cent. A higher inhibition goes with a response far below the control. As for `O=C1N=C(O)S/C1=C\c1ccc(OCC2COc3ccccc3O2)cc1` (configuration not stated), the inhibition in assay [1], in assay [2] and in assay [3] was 20% in each case.
As a reminder, the IC50 is the concentration needed to halve the response being measured. In turn, `O=C1NC(=O)C(Cc2ccc(OCC3COc4cc5c(cc4O3)OCO5)cc2)S1` (configuration not stated) yielded an IC50 in assay [4] of 7 mM.
Regarding `O=C1NC(=O)C(Cc2ccc(OCC3COc4ccccc4O3)cc2)S1` (configuration not stated), the inhibition in assay [1], in assay [2] and in assay [3] was 20% in each case.
